{"source": "paper PMC11923060", "about": "(Scientific Reports, 2025)", "key": {"testes [1]": {"tested_on": "testes", "experiment": "Western blot of junction proteins in testicular tissue", "format": "in vivo, Kunming mice", "details": "Days 20 and 40, + LPS, vs LPS group, n = 10 mice/group", "summary_of_the_method": "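Male Kunming mice (8–10 wk), n = 10/group, gavaged with test peptide 0.5 mg/kg or antibiotic control 25 mg/kg in 200 µL saline for 20 d (10 doses) or 40 d (20 doses), then one i.p. LPS 5 mg/kg; killed 24 h later. ~100 mg testis homogenized in RIPA/protease inhibitors; PVDF blocked in skim milk 2 h, primary antibody overnight 4 °C, secondary 2 h, ECL.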"}, "testes [2]": {"tested_on": "testes", "experiment": "Immunofluorescence of tight junction proteins in testicular tissue", "format": "in vivo, Kunming mice", "details": "Days 20 and 40, + LPS, compared to the LPS group, n = 10 mice/group"}}}
{"substance": "polymyxin B", "values": [{"measurement": "protein expression of TWIST1 (Western blot)", "setting": "testes [1]", "result": "significantly inhibited"}, {"measurement": "expression of Claudin-1 (immunofluorescence)", "setting": "testes [2]", "result": "significant increases"}, {"measurement": "expression of N-cadherin (immunofluorescence)", "setting": "testes [2]", "result": "significant increases"}]}
